Efflux pump mplx: inhibitors of Candida antifungal efflux pumps expressed in yeast | S. cerevisiae Candida pump triplex, Nile Red efflux | inhibition, % at 10 µM | actives 0.44% (n = 330,000) | AID 485275;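 active means plate passing quality check with inhibition over a set limit, or well fluorescence over plate mean plus 4 SD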;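 further: Nile Red retained in pooled yeast measured as flow cytometry median fluorescence; higher means more Nile Red kept so more efflux inhibition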
Beta apoptosis: blocks beta cell apoptosis; INS-1E cytokine-induced death, ATP luminescence, 48 h; percent of positive-control rescue, neutral wells zero; protection from apoptosis, % (no concentration beside the values); actives 0.8% (n = 300,000);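 active means Every replicate reaches about 75%, or at least half do and their mean reaches it too, limit read from the data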;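 further: higher means more ATP so stronger rescue from cytokine killing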
WT yeast gro inh: growth inhibition of WT yeast, mitochondrial fusion screen; mitochondrial fusion phenotypic screen, WT strain; inhibition, % at 10 µM; actives 2.1% (n = 190,000); in the data active means inhibition above about 58%; tested in S. cerevisiae
CSC inhib: blocks cancer stem cells; cancer stem cell-like cells viability, luminescence; inhibition, % at 7.5 µM; actives 1.1% (n = 300,000); in the data active means inhibition above about 75%; tested in HMLE shEcad cells
T cruzi repl: blocks replication of Trypanosoma cruzi | T. cruzi beta-gal in NIH3T3, luminescence, 90 h | inhibition, % (concentration not given with the values) | AID 1885 | actives 1.4% (n = 300,000);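 active means mean inhibition across valid replicates above about 55%, limit read from the data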;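 further: signal also drops with host cell toxicity which is not excluded here; higher percent means less beta-gal luminescence so fewer parasites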
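Test system: β-gal T. cruzi (Tulahuen C4) inside NIH/3T3 cells / Quantity: 5,000 cells/well / Measured by: luminescence from GalScreen with 0.05% NP40, read after 60 min / Medium: DMEM plus 2% FBS / Measure: parasite load inhibition, % / Reagent: Tulahuen C4 trypomastigotes, 5000/well / Schedule: co-culture of at least 90 h after 3 h attachment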
SUMO Mot1 rescue: SUMOylation pathway inhibition by Mot1-301 growth rescue | AID 2716 | actives 1% (n = 320,000) | S. cerevisiae Mot1-301 growth rescue, ATP luminescence, 38.5C; percent above DMSO median, 100 means doubled | growth rescue, % at 18.8 µM;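 active means every valid replicate shows activation above 250% relative to neutral control wells; inactive means the rest, any valid replicate at or below 250%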
Yeast cmpd fluor: flagged as fluorescent in efflux inhibitor counter-screen. S. cerevisiae AD/pABC3, compound fluorescence, flow cytometry. fluorescence ratio to DMSO, % at 10 µM. shares compounds with Efflux pump mplx. AID 588517. actives 4% (n = 1,700);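 active means fluorescence ratio to DMSO above its plate's cutoff, the plate mean ratio plus 5 SD, cut at about 210% in these data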;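 further: unstained yeast with no Nile Red so the signal is compound autofluorescence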
Mdr1 pump inh: blocks the Candida albicans Mdr1 efflux pump in yeast | shares compounds with Efflux pump mplx | S. cerevisiae AD/CaMDR1, Nile Red efflux, flow cytometry | inhibition, % at 10 µM | actives 1% (n = 1,700) | AID 588518; in the data active means inhibition above about 26%;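 further: higher means more Nile Red retained so more efflux inhibition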
Cdr2 pump inh: inhibitors of Candida albicans Cdr2 efflux pump | shares compounds with Efflux pump mplx | AID 588520 | S. cerevisiae AD/CaCDR2, Nile Red retention, flow cytometry | actives 4% (n = 1,700) | Nile Red retention ratio vs DMSO, % at 10 µM; in the data active means Nile Red retention ratio vs DMSO above about 190%;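 further: higher ratio means more blocking of Cdr2 efflux of the dye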
CaCdr1 efflux inh: blocks the Candida albicans Cdr1 efflux pump in yeast; shares compounds with Efflux pump mplx; inhibition, % at 10 µM; S. cerevisiae AD/CaCDR1, Nile Red efflux, flow cytometry; AID 588522; actives 1% (n = 1,700);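 active means inhibition above the screen-wide mean plus twice its standard deviation, cut at about 32% in these data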
Numbers stand for hits; - = inactive; . = no result given; + = active, no number. Rows were chosen to be rich in hits. Some 4.8% of all compounds tested hit in one or more screens of this group.

SMILES | Efflux pump mplx | Beta apoptosis | WT yeast gro inh | CSC inhib | T cruzi repl | SUMO Mot1 rescue | Yeast cmpd fluor | Mdr1 pump inh | Cdr2 pump inh | CaCdr1 efflux inh
CCOC(=O)c1cnc(SC)nc1Oc1cccc(NC(=O)c2ccc(Cl)cc2)c1 | 1.5 | - | - | - | . | - | - | - | - | -
CN(C(=O)c1cc(S(=O)(=O)N2CCc3ccccc32)cn1C)C1CCCCC1 | - | - | . | - | - | - | . | . | . | .
Cc1ccc(O)c(C(=O)CC(=O)c2ccccc2Cl)c1 | 0.6 | - | - | - | - | - | - | - | - | -
Cc1cccn2c(=O)c3cc(S(=O)(=O)c4ccc(F)cc4)c(=N)n(Cc4ccco4)c3nc12 | 0.6 | - | . | - | - | - | - | - | - | -
CN(C)c1ccc(Nc2cc(Cl)ncn2)cc1 | - | - | . | - | - | - | . | . | . | .
CCC(=O)NC(c1ccco1)c1cc(Cl)c2cccnc2c1O (stereo not given) | 3.0 | - | - | - | 62.7 | - | - | - | - | -
O=C(NC1CSCC1OC(=O)c1ccccc1)c1ccccc1 (stereo not given) | - | - | . | - | - | - | . | . | . | .
N/C(=N\OC(=O)Cc1cccc2ccccc12)c1ccccn1 | 1.2 | - | - | - | - | - | - | - | - | -
CN(CCC1CCOCC1)C(=O)C1CCC(=O)N(CCc2ccccc2)C1 (stereo not given) | - | - | . | - | - | - | . | . | . | .
CC(C)n1c(N2CCN(CC(=O)NCc3cccs3)CC2)nc2ccccc21 | 1.5 | - | - | . | - | - | - | - | - | -
CCC1(c2ccccc2)NC(=O)N(CC(=O)N(C)Cc2ccccc2)C1=O (stereo not given) | 1.1 | - | . | - | - | - | - | - | - | -
Cc1cc(C)c2ccc(=O)n(CC(=O)N/N=C/c3ccccc3Cl)c2n1 | - | - | . | - | - | - | . | . | . | .
COc1ccc(NC(=S)NC(NC(=O)c2ccccc2Cl)C(Cl)(Cl)Cl)c([N+](=O)[O-])c1 (stereo not given) | - | - | - | - | - | - | . | . | . | .
C=CCNC(=S)N1CCN(c2ccccc2Cl)CC1 | - | - | . | - | - | - | . | . | . | .
C=CCNC(=O)c1ccc(NC(=O)C2=CSCCO2)cc1 | - | . | . | - | - | - | . | . | . | .
COc1cccc(C2c3c(C)nn(-c4ccc([N+](=O)[O-])cc4)c3N=C3C(=O)Nc4ccccc4N32)c1 (stereo not given) | 0.4 | - | - | - | 63 | - | - | - | - | -
CCc1ccc(N2CC(C(=O)Nc3ccc(S(=O)(=O)N4CCOCC4)cc3)CC2=O)cc1 (stereo not given) | - | - | . | - | - | - | . | . | . | .
COc1ccc2sc(-c3ccc(N(C)C)cc3)c(C#CC(C)(C)O)c2c1 | - | - | . | - | . | - | . | . | . | .
CCOC(=O)C1(CCSC)NC(c2ccco2)C2C(=O)N(C)C(=O)C21 (stereo not given) | - | - | - | . | - | - | . | . | . | .
COCCCNC(=O)c1ccc(S(=O)(=O)c2ccc(C)cc2)c(NC(C)=O)c1 | - | . | . | . | - | - | . | . | . | .
Cc1ccc(N2C(=O)[C@@H]3[C@H](C2=O)C2c4ccccc4C=NN2[C@@H]3C(=O)c2ccc(Cl)cc2)cc1 (stereo not given in full) | - | - | - | - | - | - | . | . | . | .
O=C(CO/N=C/c1cccc([N+](=O)[O-])c1)NC1CCCCC1 | 8.3 | - | - | - | - | - | - | - | - | -
C/C(N)=C(/C#N)C(=O)COC(=O)CNC(=O)c1ccc(Cl)cc1Cl | - | - | - | - | - | - | . | . | . | .
CCC(O)(C#CCN1CCCCC1)CC | - | - | - | - | - | - | . | . | . | .
COC(=O)C1(c2ccccc2)NC(c2cccs2)C2C(=O)N(c3ccccc3)C(=O)C21 (stereo not given) | - | - | - | - | - | - | . | . | . | .
SMILES | Efflux pump mplx | Beta apoptosis | WT yeast gro inh | CSC inhib | T cruzi repl | SUMO Mot1 rescue | Yeast cmpd fluor | Mdr1 pump inh | Cdr2 pump inh | CaCdr1 efflux inh
CC(=O)c1cccc(NS(=O)(=O)c2ccc(N/C=C\C(=O)c3ccc(C)cc3)cc2)c1 | - | - | - | - | - | - | . | . | . | .
Cc1ccc(S(=O)(=O)N2CC3CCCC2C3)cc1 (stereo not given) | - | - | . | - | - | - | . | . | . | .
Cc1cc(C)n2c(Br)c(CSc3nc4ccccc4s3)nc2n1 | 8.0 | - | - | - | - | - | - | - | - | -
COc1ccc(C(=O)Nc2sc3c(c2C#N)CCN(C(C)=O)C3)cc1 | 0.8 | - | - | - | - | - | - | - | - | -
CC(Sc1nc2ccccc2c(=O)n1CC1CCCO1)C(=O)Nc1ccc(S(N)(=O)=O)cc1 (stereo not given) | - | . | . | - | - | - | . | . | . | .
CCOC(=O)c1c(C)[nH]c(C)c1S(=O)(=O)NCc1ccccc1C | 0.4 | - | . | - | - | - | - | - | - | -
Cc1cc(/C=C2\NC(=O)N(Cc3ccc(Cl)cc3)C2=O)c(C)n1C | - | - | - | - | . | - | . | . | . | .
Cc1ccc(Cn2c(O)c(N=NC(=S)Nc3ccccc3F)c3cc(S(=O)(=O)N4CCOCC4)ccc32)cc1 | . | . | - | . | - | . | . | . | . | .
CC(=O)Nc1ccc(S(=O)(=O)N2CCN(c3nc4ccccc4n3CC(C)C)CC2)cc1 | 1.0 | - | . | - | - | - | - | - | - | -
Cc1cc(C)c(OCC(=O)Nc2nc(-c3ccccn3)cs2)c(C)c1 | 0.6 | - | - | - | 69.7 | - | - | - | - | -
O=C(N/N=C/c1cccs1)c1ccc2c(c1)OCO2 | 11 | - | - | - | - | - | - | - | - | -
CSc1cccc(NC(=O)c2cc(S(=O)(=O)N3CCCC3)cn2C)c1 | - | - | . | - | - | - | . | . | . | .
COc1ccccc1NC(=O)N1CCN(S(C)(=O)=O)CC1 | - | . | - | - | - | - | . | . | . | .
CCOC(=O)c1c(C)n(C)c2ccc(OCC(O)Cn3c(C)nc4ccccc43)cc12 (stereo not given) | - | - | - | . | - | - | . | . | . | .
Cc1ccc(-c2n[nH]c(=S)n2/N=C/C=C\c2ccccc2[N+](=O)[O-])cc1 | - | - | . | - | - | - | . | . | . | .
Cc1nn(-c2ccc([N+](=O)[O-])cc2)c2c1C(c1ccc(OC(F)F)cc1)N1C(=N2)C(=O)Nc2ccccc21 (stereo not given) | 1.6 | - | - | - | 91 | - | - | - | - | -
COc1ccc(OCC(O)CNC2CCCC2)cc1 (stereo not given) | - | - | . | - | - | - | . | . | . | .
O=C(Nc1ccc(Nc2ccccc2)cc1)C(Cl)Cl | 20.2 | - | - | - | - | - | - | - | - | -
Cc1cc(C(=O)O)n(C(C)(C)C)n1 | 2.0 | - | . | - | - | - | - | - | - | -
O=[N+]([O-])c1ccccc1N/N=C/c1c[nH]c2ccccc12 | - | - | - | - | - | - | . | . | . | .

Screens from PubChem.
